Assay results published in ChEMBL document CHEMBL1135780, “6-Chloro-3-alkylamino-4H-thieno[3,2-e]-1,2,4-thiadiazine 1,1-dioxide derivatives potently and selectively activate ATP sensitive potassium channels of pancreatic beta-cells” (J Med Chem, 2002).

Legend:
Beta-TC6 [1] = experiment: Maximum inhibition of glucose stimulated insulin release from mouse beta-TC6 cells at 10 uM in vitro.; assay type: functional
Beta-TC6 [2] = experiment: Ability to inhibit the release of insulin from the mouse beta-TC6 cell line; assay type: functional, cell-based
Summary of the method: (§1)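 βTC6 cells, 5 × 10⁴/well, grown 3 days in DMEM + 10% FCS, 11 mM glucose, 20 mM Hepes. Washed twice in NN buffer with 0.1% BSA, preincubated 60 min, then 3 h with 22 mM glucose, 0.1 mM IBMX and serial compound dilutions. Insulin in supernatant measured by in-house ELISA (guinea pig anti-insulin, rat insulin standard). Reference compound as positive control.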

Rattus norvegicus [3] = organism: Rattus norvegicus; experiment: Ability to relax phenylephrine-contracted rat aorta rings; assay type: functional
[4] = Changes in potassium fluxes assessed in the glucose responsive insulin-producing murine cell line beta-TC3; assay type: functional, cell-based, Mus musculus
Summary of the method: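 βTC3 membrane potential read as DiBAC4(3) fluorescence at 0.01, 0.1, 1, 10 and 100 µM, four wells each. Signal normalized to each well's initial value and expressed as fractional fluorescence change over 45 min incubation. EC50 from four-parameter nonlinear fit; mean ± SEM of at least three independent experiments.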

Rattus norvegicus [5] = organism: Rattus norvegicus; experiment: Effective concentration required for relaxation of rat aorta rings; assay type: functional
[6] = Oral bioavailability in rat (Sprague-Dawley); assay type: ADME, organism-based; conditions: Sprague-Dawley, in vivo
Summary of the method: (§2)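 Cassette dosing, two compounds per cassette, in Sprague–Dawley rats of about 180 g, n = 2. iv doses 0.5 or 0.89 mg/kg; oral doses 1.89 or 2.0 mg/kg. Vehicle 0.1 M potassium phosphate pH 8.0, or PEG 300 based. Heart-puncture sampling, one rat per point. Plasma levels by LC/MS/MS; noncompartmental analysis.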

[7] = Acid dissociation constant was determined; assay type: ADME
Summary of the method: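 Potentiometric titration from pH 2 to 10.5 in 80% MeOH cosolvent. Three titrations on the same sample, with 0.15 M KCl added before the second. psKa values extrapolated to 0% cosolvent by Yasuda–Shedlovsky.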

[8] = Half life after oral administration to Sprague-Dawley rats; assay type: ADME, organism-based; conditions: rat, in vivo; summary of the method: as §2
[9] = Partition coefficient (logP); assay type: physicochemical; conditions: octanol/water
Beta-TC6 [10] = experiment: Percentage insulin release in vitro in beta-TC6 cells; assay type: functional; conditions: Mus musculus; summary of the method: as §1
Rattus norvegicus [11] = organism: Rattus norvegicus; experiment: Maximum change in MAP in rat; assay type: functional
Summary of the method: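 Anaesthetized male Sprague–Dawley rats given 3 mg/kg iv bolus (0.3 mg/kg for one compound) in 0.15% NaOH/saline via jugular cannula. Maximal percent change in mean arterial pressure over 5 min after dosing; mean ± SEM, 2–4 animals.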

Rattus norvegicus [12] = organism: Rattus norvegicus; experiment: Vasodilation effects on Wistar rat mesenteric arteries precontracted with phenylephrine; assay type: functional
Rattus norvegicus [13] = organism: Rattus norvegicus; experiment: Inhibition of glucose-stimulated insulin release from Wistar rat islets; assay type: functional
Summary of the method: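 Isolated rat islets held overnight in RPMI, 10% FCS, 11 mM glucose, then 10 islets/well overnight in DMEM, 10% FCS, 3 mM glucose. Run like the βTC6 assay (60 min NN buffer preincubation, 3 h with 22 mM glucose and serial dilutions) without IBMX. Insulin by in-house ELISA.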

Rattus norvegicus [14] = organism: Rattus norvegicus; experiment: Reduction in plasma insulin in 30 min post-injection in rat; assay type: functional; design: concentration or dose not given beside the values
Summary of the method: (§3)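 Postprandial male Sprague–Dawley rats, 280–320 g, under Hypnorm/Dormicum at 37 °C. 3 mg/kg iv bolus over 20 s via jugular cannula (0.3 mg/kg for one compound), dissolved in 0.15% NaOH and saline. Blood taken every 5–10 min from 15 min pre- to 30 min postinjection. Plasma insulin by ELISA, as % reduction from pre-dose level. 2–4 animals.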

Rattus norvegicus [15] = organism: Rattus norvegicus; experiment: Maximum reduction in plasma insulin in rat; assay type: functional; summary of the method: as §3
[16] = molecular target: T1, Sulfonylurea receptor 1, Kir6.2 (Homo sapiens, UniProt Q09428+Q14654); experiment: Inhibition of [3H]glibenclamide binding to HEK293 cells co-expressing human Sulfonylurea receptor SUR1 and Inward rectifier K+ channel Kir6.2 at high affinity state with 2 mM MgATP; assay type: cell-based
T1 sequence (Q14654 whole entry): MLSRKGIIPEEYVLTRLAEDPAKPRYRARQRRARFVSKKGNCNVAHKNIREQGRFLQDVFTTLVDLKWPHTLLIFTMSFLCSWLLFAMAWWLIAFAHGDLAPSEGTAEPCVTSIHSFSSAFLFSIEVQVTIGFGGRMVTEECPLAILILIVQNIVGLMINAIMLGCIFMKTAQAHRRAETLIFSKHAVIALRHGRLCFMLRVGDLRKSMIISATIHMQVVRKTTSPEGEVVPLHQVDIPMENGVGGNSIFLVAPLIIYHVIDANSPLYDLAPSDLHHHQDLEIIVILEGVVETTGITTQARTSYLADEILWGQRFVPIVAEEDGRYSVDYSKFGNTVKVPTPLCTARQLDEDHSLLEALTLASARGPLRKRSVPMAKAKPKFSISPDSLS
T1 sequence (Q09428 whole entry): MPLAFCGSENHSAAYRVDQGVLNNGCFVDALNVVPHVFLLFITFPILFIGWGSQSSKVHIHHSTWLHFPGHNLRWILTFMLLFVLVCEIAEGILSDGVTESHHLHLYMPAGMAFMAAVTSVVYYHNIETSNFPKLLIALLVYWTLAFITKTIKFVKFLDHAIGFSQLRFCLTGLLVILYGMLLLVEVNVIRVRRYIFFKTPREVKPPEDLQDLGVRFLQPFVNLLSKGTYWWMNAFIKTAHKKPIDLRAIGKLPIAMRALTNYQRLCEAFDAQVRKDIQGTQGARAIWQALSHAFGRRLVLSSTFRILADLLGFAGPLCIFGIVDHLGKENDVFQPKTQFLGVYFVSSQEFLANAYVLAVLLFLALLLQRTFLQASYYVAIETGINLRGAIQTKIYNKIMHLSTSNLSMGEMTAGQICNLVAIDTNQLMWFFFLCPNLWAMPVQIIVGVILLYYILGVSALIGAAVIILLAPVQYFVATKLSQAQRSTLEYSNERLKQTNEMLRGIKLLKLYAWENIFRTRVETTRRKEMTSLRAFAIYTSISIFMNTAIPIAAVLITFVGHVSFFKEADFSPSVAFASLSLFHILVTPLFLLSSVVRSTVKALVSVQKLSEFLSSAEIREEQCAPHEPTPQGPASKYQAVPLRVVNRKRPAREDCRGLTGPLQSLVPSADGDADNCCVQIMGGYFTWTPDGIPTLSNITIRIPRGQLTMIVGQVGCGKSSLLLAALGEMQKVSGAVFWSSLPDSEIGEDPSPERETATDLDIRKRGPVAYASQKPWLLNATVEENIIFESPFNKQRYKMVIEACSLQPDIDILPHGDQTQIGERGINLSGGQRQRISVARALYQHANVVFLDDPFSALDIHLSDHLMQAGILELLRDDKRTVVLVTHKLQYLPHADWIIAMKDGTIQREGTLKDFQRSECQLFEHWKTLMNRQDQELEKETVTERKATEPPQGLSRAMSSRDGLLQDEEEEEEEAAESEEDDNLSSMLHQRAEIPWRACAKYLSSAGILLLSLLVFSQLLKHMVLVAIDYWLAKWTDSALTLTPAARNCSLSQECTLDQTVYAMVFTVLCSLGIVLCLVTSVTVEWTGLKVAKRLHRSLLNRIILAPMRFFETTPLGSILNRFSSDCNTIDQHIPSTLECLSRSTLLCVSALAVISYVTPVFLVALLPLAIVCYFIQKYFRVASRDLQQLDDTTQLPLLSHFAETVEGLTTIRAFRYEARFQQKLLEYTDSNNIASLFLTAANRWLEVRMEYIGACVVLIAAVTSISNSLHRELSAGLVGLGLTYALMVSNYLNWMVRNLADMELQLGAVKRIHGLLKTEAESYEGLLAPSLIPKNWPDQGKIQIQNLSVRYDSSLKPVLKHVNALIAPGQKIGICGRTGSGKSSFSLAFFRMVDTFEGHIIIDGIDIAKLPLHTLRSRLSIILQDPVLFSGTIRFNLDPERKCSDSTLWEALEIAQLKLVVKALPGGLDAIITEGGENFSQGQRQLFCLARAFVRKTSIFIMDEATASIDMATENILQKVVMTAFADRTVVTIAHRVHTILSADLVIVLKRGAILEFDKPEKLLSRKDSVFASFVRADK

[17] = molecular target: T1, Sulfonylurea receptor 1, Kir6.2; experiment: Inhibition of [3H]glibenclamide binding to HEK293 cells co-expressing human Sulfonylurea receptor SUR1 and Inward rectifier K+ channel Kir6.2 at low affinity state with 2 mM MgATP; assay type: cell-based
[18] = molecular target: T1, Sulfonylurea receptor 1, Kir6.2; experiment: (§4) Inhibition of [3H]glibenclamide binding to HEK293 cells co-expressing human Sulfonylurea receptor SUR1 and Inward rectifier K+ channel Kir6.2 without ATP; assay type: cell-based
[19] = LogD for water and octanol distribution coefficient at pH 7.4; assay type: physicochemical
Summary of the method: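 Three titrations on one sample, with 1.00 mL then 10.00 mL octanol added before the second and third. Aqueous pKa used in refinement; combined multiset gives LogD at pH 7.4.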

[20] = molecular target: T1, Sulfonylurea receptor 1, Kir6.2; experiment: as §4; assay type: cell-based; remark: listed apart in the source
Summary of the method: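 Membranes from HEK293 cells stably expressing human SUR1/Kir6.2 (100 µg/mL protein) incubated 1 h at 37 °C with 1 nM [3H]glibenclamide in 30 mM HEPES pH 7.4, here without MgCl2 and ATP. Nonspecific binding with 10 µM glipizide. Rapid filtration, scintillation counting; IC50 by one- or two-site sigmoid nonlinear regression.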

Rattus norvegicus [21] = organism: Rattus norvegicus; experiment: Effective concentration required for relaxation of the rat aorta rings; assay type: functional

| SMILES | Emax at 10 µM (Beta-TC6 [1]) [%] | IC50 (Beta-TC6 [2]) [µM] | EC50 (Rattus norvegicus [3]) [µM] | EC50 [4] [µM] | also measured |
| --- | --- | --- | --- | --- | --- |
| CC(C)C(C)NC1=NS(=O)(=O)c2sc(Cl)cc2N1 (racemic) | 79 | 0.17 | 34.8 |  |  |
| CC(C)[C@@H](C)NC1=NS(=O)(=O)c2sc(Cl)cc2N1 | 62 | 1.01 | 75.3 | 0.3 |  |
| CCCCCCNC1=NS(=O)(=O)c2sc(Cl)cc2N1 | 67 | 7.1 | 0.15 | 0.2 | EC50 (Rattus norvegicus [5]): 0.15 µM |
| CCCNC1=NS(=O)(=O)c2sc(Cl)cc2N1 | 65 | 2.4 | 64.7 | 2 | bioavailability [6]: 69%; pKa [7]: 8.23; half-life [8]: 1.2 h; logP [9]: 2.49; Emax (Beta-TC6 [10]): 65%; Change (Rattus norvegicus [11]): 13%; EC50 (Rattus norvegicus [12]): 23.3 µM; IC50 (Rattus norvegicus [13]): 0.7 µM; Reduction (Rattus norvegicus [14]): 16%; Reduction (Rattus norvegicus [15]): 100%; IC50 [16]: 2.27 µM; IC50 [17]: 584 µM; IC50 [18]: 924 µM; logD [19]: 2.42 |
| CCCCCC(C)NC1=NS(=O)(=O)c2sc(Cl)cc2N1 (racemic) | 36 | 24.9 | 2 | 0.4 |  |
| NC1=NS(=O)(=O)c2sc(Cl)cc2N1 | 27 | 21.1 | 262 |  | EC50 (Rattus norvegicus [5]): 262 µM |
| CC[C@H](C)NC1=NS(=O)(=O)c2sc(Cl)cc2N1 |  | 0.41 | 51 | 0.8 | bioavailability [6]: 49%; pKa [7]: 8.42; half-life [8]: 0.967 h; Emax (Beta-TC6 [10]): 79%; Change (Rattus norvegicus [11]): -7%; EC50 (Rattus norvegicus [12]): 19.2 µM; IC50 (Rattus norvegicus [13]): 0.07 µM; Reduction (Rattus norvegicus [14]): 94%; Reduction (Rattus norvegicus [15]): 96%; IC50 [20]: 420 µM; IC50 [16]: 0.46 µM; IC50 [17]: 309 µM |
| CC(NC1=NS(=O)(=O)c2sc(Cl)cc2N1)C(C)(C)C (racemic) | 56 | 0.75 | 2 | 17 |  |
| CCC(C)(C)NC1=NS(=O)(=O)c2sc(Cl)cc2N1 |  | 0.03 | 11.8 | 0.2 | bioavailability [6]: 47%; half-life [8]: 1.65 h; Emax (Beta-TC6 [10]): 82%; Change (Rattus norvegicus [11]): -34%; EC50 (Rattus norvegicus [12]): 29.4 µM; IC50 (Rattus norvegicus [13]): 0.02 µM; Reduction (Rattus norvegicus [14]): 77%; Reduction (Rattus norvegicus [15]): 87%; IC50 [16]: 0.18 µM; IC50 [17]: 375 µM; IC50 [18]: 899 µM |
| CCCC(C)NC1=NS(=O)(=O)c2sc(Cl)cc2N1 (racemic) | 56 | 0.22 | 83 | 41 |  |
| CCC(CC)CNC1=NS(=O)(=O)c2sc(Cl)cc2N1 | 38 | 0.24 | 8 | > 100 |  |
| CC(C)(C)NC1=NS(=O)(=O)c2sc(Cl)cc2N1 |  | 0.17 | 169 | 0.4 | Emax (Beta-TC6 [10]): 77%; Change (Rattus norvegicus [11]): -36%; EC50 (Rattus norvegicus [12]): 60.6 µM; IC50 (Rattus norvegicus [13]): 0.06 µM; Reduction (Rattus norvegicus [14]): 71%; Reduction (Rattus norvegicus [15]): 85%; IC50 [16]: 0.23 µM; IC50 [17]: 393 µM; IC50 [18]: 1350 µM |
| CCC1(NC2=NS(=O)(=O)c3sc(Cl)cc3N2)CCC1 | 81 | 0.02 | 3.3 | 0.1 |  |
| CCNC1=NS(=O)(=O)c2sc(Cl)cc2N1 | 74 | 1.9 | 136 | 9 | EC50 (Rattus norvegicus [21]): 136 µM |
| CC1(NC2=NS(=O)(=O)c3sc(Cl)cc3N2)CCCC1 | 79 | 0.07 | 6.2 | 0.08 |  |
